Here are results for 22 sequences from the EternaBench riboswitch data.

The series deals with MS2 coat protein. In words: apparent Kd, MS2 coat protein; higher = weaker binding; RNA-MaP array; theophylline 2 mM where present. Summed up: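 On Illumina sequencing-chip clusters, designs were transcribed by stalled E. coli RNA polymerase and titrated with SNAP-549-labelled MS2 coat protein (0.7 or 1.5 nM, doubling to 3 µM), without and then with constant ligand, in 100 mM Tris-HCl pH 7.5, 80 mM KCl, 4 mM MgCl2, BSA, DTT, yeast tRNA and Tween-20. Apparent Kd is the median of filtered per-cluster curve fits to green signal normalised to red-channel RNA signal and control-cluster median Fmax.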

The mark [1] stands for this setting: designed as: ON switch for theophylline, no ligand.
The mark [2] stands for this setting: ligand present: theophylline, designed as: ON switch for theophylline.
The mark [3] stands for this setting: designed as: OFF switch for theophylline, no ligand.
The mark [4] stands for this setting: ligand present: theophylline, designed as: OFF switch for theophylline.

As to “UUUACAUGAGGAUCACCCAUGUUCCAUGAUACCAGACAUGAAAAUGUCCCUUGGCAGCAUGAAUGAUUCAUAGGAUAAUUAUGGG”, the apparent Kd (in general, a dissociation constant that holds for the conditions of the assay) was determined as 98.7 nM under setting [1] and 52.9 nM under setting [2].
For “CGAUCUUUCGAAAGAAGGAUCUUGUCUGAUACCAGAGACGAAAGUCUCCCUUGGCAGCAGUGCCAACAUGAGGAUCACCCAUGUU” the same measures were 14.5 nM and 14.8 nM.
“GAUGAACUAUGUGAUACCAGACAACAUGAGGAUCACCCAUGUGCGCGUCGUCCUCUGCCUGUCCCUUGGCAGCGUAUAGUUUAUC”: the “apparent Kd” value is 60.3 nM under setting [3] and 124 nM under setting [4].
Taken in the same sequence, the figures for “CGAUGAUGAAGGGAUACCAGAAAUGGUAUUCCUUUAUUUCUUACAUGAGGAUCACCCAUGUUCCCUUGGCAGCUUUUUAUCAUCG” were 75.7 nM and 117 nM.
Consider “AUACAUGAGGAUCACCCAUGUAUAGUCGAUACCAGCUCAAGGAAGAGCCCUUGGCAGCGACACUGGUAUCCAUGGGUGAUACCAG”, for which the “apparent Kd” value stood at 22.3 nM under setting [1] and 31.5 nM under setting [2].
For “ACACAUGAGGAUCACCCAUGUUCAAUAGAUACCAGUGAUACGGUGCACCCUUGGCAGCUGUUGCUGAGUGAUGGUUCCCUCGGAA” the same measures were 55.2 nM and 77.7 nM.
With “CCUCGACAUGAGGAUCACCCAUGUAGAGAUACCAGCCUGUGAGAUGGCCCUUGGCAGCUCAUAUAGGGUACAGGAGUCGUUUUGA”, the “apparent Kd” value is 23.2 nM under setting [3] and 85.1 nM under setting [4].
Consider “UAACAUGAGGAUCACCCAUGUAUAGUCGAUACCAGCUCAAGGAAGAGCCCUUGGCAGCGACACUGCCAAGCAUGGGUCAUGGCAG”, for which the “apparent Kd” value was determined as 21.1 nM under setting [1] and 33.4 nM under setting [2].
With “GGUCUCUGGAGCGAUACCAGCUUGAUCGUACUGGCCUGGUACAUGAGGAUCACCCAUGUAAGCCCUUGGCAGCGCUCCAGAGACC”, the “apparent Kd” value was determined as 12.3 nM under setting [3] and 28.1 nM under setting [4].
For “AUAUGGCGAGAUGAUACCAGACACAUGAGGAUCACCCAUGUUGAUGGUAAGUCUGCAUAUGUCCCUUGGCAGCAUAGCGACAUAU” the same measures were 8.27 nM and 20.8 nM.
On to “AUGCAGGGCAACAGCCACUGUCACGGUGAUACCAGUACCCGUGCGUACCCUUGGCAGCAUCGUGGUACAUGAGGAUCACCCAUGU”, for which the “apparent Kd” value was found to be 271 nM under setting [1] and 180 nM under setting [2].
For “GUGGAGACACGAGAUACCAGUCUCUAUAACAUGAGGAUCACCCAUGUAAUGCUCCUCAGGGACCCUUGGCAGCUCAGUAUGAUGA”, the “apparent Kd” value is, setting by setting: under setting [3], 32.9 nM; under setting [4], 134 nM.
Taken in the same sequence, the figures for “GAUGAACUAUUUGAUACCAGACUACAUGAGGAUCACCCAUGUGUGUUUAUACUUCUGUCAGUCCCUUGGCAGCAAAUAGUUUAUC” were 62.5 nM and 106 nM.
On to “UCGUGUAUAUCGGAUACCAGUGAGAAGGAUACAUGAGGAUCACCCAUGUGAGUUGAUGUACACCCUUGGCAGCUGUAUAUAUCUA”, for which the “apparent Kd” value reads like this: under setting [1], 49.9 nM; under setting [2], 26.2 nM.
For “AGUGUAUCCAUCGAUACCAGCCACAACGUAACAUACACAUGAGGAUCACCCAUGUUGUGUGGCCCUUGGCAGCGGUGCCUGUGUA” the same measures were 14.3 nM and 12.2 nM.
Regarding “ACACAUGAGGAUCACCCAUGUGCAAUAGAUACCAGUGACGCGGUGCACCCUUGGCAGCUGUUGCUGAGUGAUGGUUCCCUCGGAA”, the “apparent Kd” value runs as follows: under setting [3], 36.6 nM; under setting [4], 58.5 nM.
For the sequence “GCACCAGGUACGGAUACCAGCUGCCAGCGUUACAUGAGGAUCACCCAUGUGAUCUGAAGUAGCCCUUGGCAGCUGUACCUGGUGC”, the “apparent Kd” value under setting [1] came out at 21.2 nM and the “apparent Kd” value under setting [2] amounted to 95.9 nM.
For “ACUUCAUGAGGUGAUACCAGCCAAUGACAUGAGGACAUGAGGAUCACCCAUGUUUAUGUAGGCCCUUGGCAGCACUGUAACAUGA” the same measures were 20.6 nM and 25.9 nM.
In the case of “CGGUUUGUGAUGGAUACCAGCAGUGUGGCUGUUUAUCCUGACAUGAGGAUCACCCAUGUGUGCCCUUGGCAGCUGUUGUGGGCUG”, the “apparent Kd” value runs as follows: under setting [3], 76.5 nM; under setting [4], 130 nM.
Take “AGAACAAAACUAAAUAAACAACUGGGUGAUACCAGCACAUGUGCGUGCCCUUGGCAGCAUCCGGCCACAUGAGGAUCACCCAUGU”: the “apparent Kd” value came out at 74 nM under setting [1] and 155 nM under setting [2].
Consider “AAGGGAGAAUCAGAUACCAGAGUAAGAUGGCAUGAUAAUUACAUGAGGAUCACCCAUGUACUCCCUUGGCAGCUGACAAUAUAUU”, for which the “apparent Kd” value under setting [3] came out at 10.2 nM and the “apparent Kd” value under setting [4] amounted to 12.2 nM.
Taken in the same sequence, the figures for “AGCAGUACAACAGAUACCAGACUUUUAAUGCCUCUAAUUACAUGAGGAUCACCCAUGUUUGUCCCUUGGCAGCUGUUGUACUGCA” were 136 nM and 211 nM.
